Consider five compounds from ChEMBL document CHEMBL5143736, “Discovery and Optimization of a Synthetic Class of Nectin-4-Targeted CD137 Agonists for Immuno-oncology” (J Med Chem, 2022).

The structures appear in SMILES notation.

The nature of data set [1]: Half life in Sprague-Dawley rat at 2 mg/kg, iv by LC/MS/MS analysis. To be noted: in vivo.
Data set [2] has as its system PBMC. As to the kind of experiment: […] activity in human PBMC stimulated with anti-CD3-mediated CD137 expression in cocultured with […] cell line assessed as increase in secretion of IL2 incubated for 48 hrs by Luminex assay. The conditions noted are these: DDE = dose-dependent effect. The data set is classed as functional, cell-based. A digest of the protocol: (§1)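 Healthy-donor PBMCs were thawed into R10 medium and cocultured with HT1376 cells at 10:1 effector:target (1×10^5 PBMC:1×10^4 tumor cells per well). Soluble anti-CD3 OKT3 (100 ng/mL) was added on day 0, then compound, 37 °C, 5% CO2. Supernatant IFNγ and IL-2 taken at 24 and 48 h, measured by Luminex. Four-parameter fit, n = 3, repeated in multiple donors.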

Data set [3] relates to PBMC. Put plainly: […] activity in human PBMC stimulated with anti-CD3-mediated CD137 expression in cocultured with […] cell line assessed as increase in secretion of IFN gamma incubated for 48 hrs by Luminex assay. The data set is classed as functional, cell-based. To be noted: DDE = dose-dependent effect. In short, it runs like this:
as §1

Data set [4] concerns the target T1, Tumor necrosis factor receptor superfamily member 9 (Homo sapiens, UniProt Q07011). Put plainly: Binding affinity to human CD137 assessed as dissociation constant using 1:1 Nectin-4/CD137 by surface plasmon resonance analysis. The conditions noted are these: filed as agonist. A digest of the protocol:
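Biacore T200 SPR against human CD137 protein at 25 °C. Peptide series in PBS/0.05% Tween 20 with 0.5% final DMSO; top concentration 500 nM (6 further threefold dilutions) or 10 μM (6 further twofold dilutions). 60 s association, 100–600 s dissociation, 10 mM glycine pH 2 regeneration. Data DMSO-corrected and double-referenced; kinetic fit gives ka, kd and KD.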
(In general: SPR reads the build-up and loss of mass on a sensor chip optically.)

In data set [5] the target is T1, Tumor necrosis factor receptor superfamily member 9. Put plainly: Binding affinity to human CD137 assessed as dissociation constant by surface plasmon resonance analysis. A digest of the protocol: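 Biacore T200 SPR, human CD137, 25 °C. Peptide series in PBS/0.05% Tween 20 with 0.5% DMSO: top 500 nM (threefold) or 10 μM (twofold), 6 further dilutions. Flow 90 μL/min, 60 s association, 100–600 s dissociation, glycine pH 2 regeneration. DMSO-corrected and double-referenced; kinetic fit gives ka, kd, KD.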

T1 sequence (Q07011 whole entry): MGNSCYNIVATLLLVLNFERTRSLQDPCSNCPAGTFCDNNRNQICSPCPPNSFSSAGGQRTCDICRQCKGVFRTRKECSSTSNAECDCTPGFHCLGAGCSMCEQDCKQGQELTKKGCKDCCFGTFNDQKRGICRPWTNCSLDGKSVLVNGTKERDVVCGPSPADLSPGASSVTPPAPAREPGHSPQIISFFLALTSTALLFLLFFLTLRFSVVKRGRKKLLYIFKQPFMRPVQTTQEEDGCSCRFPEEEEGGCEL

The term half-life denotes how long it takes for the measured level to halve. With `CCCC[C@@H]1NC(=O)[C@H](Cc2ccc(O)cc2)NC(=O)[C@@H]2CCCN2C(=O)[C@H](CC(=O)O)NC(=O)[C@H](C)NC(=O)[C@H](Cc2ccccc2)NC(=O)[C@@H]2CSCCC(=O)N3CN(CN(C3)C(=O)CCSC[C@@H](C(=O)N[C@@H](CNC(=O)CCOCCOCCOCCOCCOCCn3cc(CCC(=O)N[C@H]4CSCCC(=O)N5CN6CN(C5)C(=O)CCSC[C@H](NC(=O)[C@@H](CC(=O)O)NC(=O)[C@H](Cc5cccc7ccccc57)NC(=O)[C@@H]5CCCN5C4=O)C(=O)N[C@@H](CCSC)C(=O)N[C@@H](CCCCNC(=N)N)C(=O)N[C@@H](CC(=O)O)C(=O)N[C@@H](Cc4c[nH]c5ccccc45)C(=O)N[C@@H](CO)C(=O)N[C@@H]([C@@H](C)O)C(=O)N4CCC[C@H]4C(=O)N4C[C@H](O)C[C@H]4C(=O)N[C@@H](Cc4c[nH]c5ccccc45)C(=O)N[C@H](C(N)=O)CSCCC6=O)nn3)C(N)=O)NC1=O)C(=O)CCSC[C@H](NC(C)=O)C(=O)N[C@@H](CC(C)(C)C)C(=O)N1CCC[C@H]1C(=O)N[C@@H](CCC(=O)O)C(=O)N[C@H](C)C(=O)N1CCC[C@H]1C(=O)N[C@@H](Cc1ccc(O)cc1)C(=O)N2`, the half-life in data set [1] is 57.6 min.
Regarding `CCCC[C@@H]1NC(=O)[C@H](Cc2ccc(O)cc2)NC(=O)[C@@H]2CCCN2C(=O)[C@H](CC(=O)O)NC(=O)[C@H](C)NC(=O)[C@H](Cc2ccccc2)NC(=O)[C@@H]2CSCCC(=O)N3CN(CN(C3)C(=O)CCSC[C@@H](C(=O)N[C@@H](CNC(=O)CCc3cn(CCOCCOCCOCCOCCOCCOCCOCCOCCOCCOCCOCCOCCC(=O)NCCC(=O)N(C)CC(=O)N(C)CC(=O)N(C)CC(=O)N(C)CC(=O)N(C)CC(=O)N(C)CC(=O)N(C)CC(=O)N(C)CC(=O)N(C)CC(=O)N(C)CC(=O)N[C@H]4CSCCC(=O)N5CN6CN(C5)C(=O)CCSC[C@H](NC(=O)[C@@H](CC(=O)O)NC(=O)[C@H](Cc5cccc7ccccc57)NC(=O)[C@@H]5CCCN5C4=O)C(=O)N[C@H](CCSC)C(=O)N[C@@H](CCCCNC(=N)N)C(=O)N[C@H](CC(=O)O)C(=O)N[C@@H](Cc4c[nH]c5ccccc45)C(=O)N[C@@H](CO)C(=O)N[C@@H]([C@H](C)O)C(=O)N4CCC[C@H]4C(=O)N4C[C@H](O)C[C@H]4C(=O)N[C@@H](Cc4c[nH]c5ccccc45)C(=O)N[C@H](C(N)=O)CSCCC6=O)nn3)C(N)=O)NC1=O)C(=O)CCSC[C@H](NC(C)=O)C(=O)N[C@@H](CC(C)(C)C)C(=O)N1CCC[C@H]1C(=O)N[C@@H](CCC(=O)O)C(=O)N[C@@H](C)C(=O)N1CCC[C@H]1C(=O)N[C@@H](Cc1ccc(O)cc1)C(=O)N2`, the Activity result in data set [2] and in data set [3] was “Dde” each time. In data set [1], this compound showed a half-life of 21.6 min.
Turning to `CCCC[C@@H]1NC(=O)[C@H](Cc2ccc(O)cc2)NC(=O)[C@@H]2CCCN2C(=O)[C@H](CC(=O)O)NC(=O)[C@H](C)NC(=O)[C@H](Cc2ccccc2)NC(=O)[C@@H]2CSCCC(=O)N3CN(CN(C3)C(=O)CCSC[C@@H](C(=O)N[C@@H](CNC(=O)CCc3cn(CCOCCOCCOCCOCCOCCOCCOCCOCCOCCOCCNC(=O)N[C@H]4CSCCC(=O)N5CN6CN(C5)C(=O)CCSC[C@H](NC(=O)[C@@H](CC(=O)O)NC(=O)[C@H](Cc5cccc7ccccc57)NC(=O)[C@@H]5CCCN5C4=O)C(=O)N[C@@H](CCSC)C(=O)N[C@@H](CCCCNC(=N)N)C(=O)N[C@@H](CC(=O)O)C(=O)N[C@@H](Cc4c[nH]c5ccccc45)C(=O)N[C@@H](CO)C(=O)N[C@@H]([C@@H](C)O)C(=O)N4CCC[C@H]4C(=O)N4C[C@H](O)C[C@H]4C(=O)N[C@@H](Cc4c[nH]c5ccccc45)C(=O)N[C@H](C(N)=O)CSCCC6=O)nn3)C(N)=O)NC1=O)C(=O)CCSC[C@H](NC(=O)[C@H](C)NC(C)=O)C(=O)NC([C@@H](C)CC)C(=O)N[C@@H](CCC(=O)O)C(=O)N[C@@H](CCC(=O)O)C(=O)NCC(=O)N[C@@H](CCC(N)=O)C(=O)N[C@@H](Cc1ccc(O)cc1)C(=O)N2` (some centres not stated), the Activity in data set [4] was 73 nM.
The term Kd denotes the equilibrium constant for the complex coming apart. For `CCCC[C@@H]1NC(=O)[C@H](Cc2ccc(O)cc2)NC(=O)[C@@H]2CCCN2C(=O)[C@H](CC(N)=O)NC(=O)[C@H](C)NC(=O)[C@H](Cc2ccccc2)NC(=O)[C@@H]2CSCCC(=O)N3CN(CN(C3)C(=O)CCSC[C@H](NC(C)=O)C(=O)N[C@@H](CC(C)(C)C)C(=O)N3CCC[C@H]3C(=O)N[C@@H](CCC(=O)O)C(=O)N[C@H](CCCCNC(=O)CCc3cn(CCOCCOCCOCCOCCOCCC(=O)N[C@H]4CSCCC(=O)N5CN6CN(C5)C(=O)CCSC[C@H](NC(=O)[C@@H](CC(=O)O)NC(=O)[C@H](Cc5cccc7ccccc57)NC(=O)[C@@H]5CCCN5C4=O)C(=O)N[C@@H](CCSC)C(=O)N[C@@H](CCCCNC(=N)N)C(=O)N[C@@H](CC(=O)O)C(=O)N[C@@H](Cc4c[nH]c5ccccc45)C(=O)N[C@@H](CO)C(=O)N[C@@H]([C@@H](C)O)C(=O)N4CCC[C@H]4C(=O)N4C[C@H](O)C[C@H]4C(=O)N[C@@H](Cc4c[nH]c5ccccc45)C(=O)N[C@H](C(N)=O)CSCCC6=O)nn3)C(=O)N3CCC[C@H]3C(=O)N[C@@H](Cc3ccc(O)cc3)C(=O)N2)C(=O)CCSC[C@@H](C(N)=O)NC1=O`, the Kd in data set [5] was 878 nM.
Take `CCCC[C@@H]1NC(=O)[C@H](Cc2ccc(O)cc2)NC(=O)[C@@H]2CCCN2C(=O)[C@H](CCC(=O)O)NC(=O)[C@H](C)NC(=O)[C@H](Cc2ccccc2)NC(=O)[C@@H]2CSCCC(=O)N3CN(CN(C3)C(=O)CCSC[C@H](NC(C)=O)C(=O)N[C@@H](CC(C)(C)C)C(=O)N3CCC[C@H]3C(=O)N[C@@H](CCC(=O)O)C(=O)N[C@H](CCCCNC(=O)CCc3cn(CCOCCOCCOCCOCCOCCC(=O)N[C@H]4CSCCC(=O)N5CN6CN(C5)C(=O)CCSC[C@H](NC(=O)[C@@H](CC(=O)O)NC(=O)[C@H](Cc5cccc7ccccc57)NC(=O)[C@@H]5CCCN5C4=O)C(=O)N[C@@H](CCSC)C(=O)N[C@@H](CCCCNC(=N)N)C(=O)N[C@@H](CC(=O)O)C(=O)N[C@@H](Cc4c[nH]c5ccccc45)C(=O)N[C@@H](CO)C(=O)N[C@@H]([C@@H](C)O)C(=O)N4CCC[C@H]4C(=O)N4C[C@H](O)C[C@H]4C(=O)N[C@@H](Cc4c[nH]c5ccccc45)C(=O)N[C@H](C(N)=O)CSCCC6=O)nn3)C(=O)N3CCC[C@H]3C(=O)N[C@@H](Cc3ccc(O)cc3)C(=O)N2)C(=O)CCSC[C@@H](C(N)=O)NC1=O`: the Kd in data set [5] stood at 2370 nM.
